# Measurements taken from ChEMBL document CHEMBL3272012, “5-(Tetradecyloxy)-2-furancarboxylic acid and related hypolipidemic fatty acid-like alkyloxyarylcarboxylic acids” (J Med Chem, 1977).
# Key:
# Rattus norvegicus [1] = assay: Hypolipidemic activity in Wistar rat assessed as reduction in plasma triglyceride level at 402 umol/kg/day administered through diet for 10 days; type: functional; settings: 240 h
# Rattus norvegicus [2] = assay: Hypolipidemic activity in Wistar rat assessed as reduction in plasma triglyceride level at 179 umol/kg/day administered through diet for 10 days; type: functional; settings: 240 h
# How it was run: (§1)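 Young male Wistar rats (initial weight 170-190 g), groups of six, fed compound mixed into Purina Lab Chow ad libitum for 4 or 10 days; daily dose calculated from food consumption and body weight. Bled by cardiac puncture; plasma cholesterol and triglycerides by automated procedures; percent reduction versus simultaneous untreated controls, Student's t test.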
# Rattus norvegicus [3] = assay: Hypolipidemic activity in Wistar rat assessed as reduction in plasma triglyceride level at 85 umol/kg/day administered through diet for 10 days; type: functional; settings: 240 h
# Rattus norvegicus [4] = assay: Hypolipidemic activity in Wistar rat assessed as reduction in plasma cholesterol level at 402 umol/kg/day administered through diet for 10 days; type: functional; settings: 240 h
# How it was run: (§2)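 Young male Wistar rats, 170-190 g at start, in groups of six, given compound mixed into Purina Lab Chow ad libitum for 4 or 10 days as stated. Daily dose was calculated from food consumption and body weight. Plasma was taken by cardiac puncture at the end and cholesterol measured by automated procedure. Results are % reduction versus a concurrent untreated control group, with Student's t test.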
# Rattus norvegicus [5] = assay: Hypolipidemic activity in Wistar rat assessed as reduction in plasma cholesterol level at 179 umol/kg/day administered through diet for 10 days; type: functional; settings: 240 h; how it was run: as §2
# Rattus norvegicus [6] = assay: Hypolipidemic activity in Wistar rat assessed as reduction in plasma cholesterol level at 85 umol/kg/day administered through diet for 10 days; type: functional; settings: 240 h; how it was run: as §1
# Rattus norvegicus [7] = assay: Increase in liver weight in Wistar rat at 402 umol/kg/day administered through diet for 10 days; type: ADME, organism-based; settings: in vivo, po, 240 h
# Rattus norvegicus [8] = assay: Increase in liver weight in Wistar rat at 179 umol/kg/day administered through diet for 10 days; type: ADME, organism-based; settings: in vivo, po, 240 h
# Rattus norvegicus [9] = assay: Increase in liver weight in Wistar rat at 85 umol/kg/day administered through diet for 10 days; type: ADME, organism-based; settings: in vivo, po, 240 h
# Rattus norvegicus [10] = assay: Increase in cholesterol level in Wistar rat liver at 402 umol/kg/day administered through diet for 10 days; type: ADME, organism-based; settings: in vivo, po, 240 h
# Rattus norvegicus [11] = assay: Increase in cholesterol level in Wistar rat liver at 179 umol/kg/day administered through diet for 10 days; type: ADME, organism-based; settings: in vivo, po, 240 h
# How it was run: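 Male Wistar rats (170-190 g), six per group, given compound by admixture to lab chow ad libitum for 4 or 10 days, dose derived from food intake. Liver cholesterol determined by automated procedure, expressed as mg/g wet tissue, compared with an untreated control group by Student's t test.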
# Rattus norvegicus [12] = assay: Increase in cholesterol level in Wistar rat liver at 85 umol/kg/day administered through diet for 10 days; type: ADME, organism-based; settings: in vivo, po, 240 h
# Rattus norvegicus [13] = assay: Hypolipidemic activity in Wistar rat assessed as reduction in plasma cholesterol level at 369 umol/kg/day administered through diet for 4 days; type: functional; settings: 96 h; how it was run: as §2
# Rattus norvegicus [14] = assay: Hypolipidemic activity in Wistar rat assessed as reduction in plasma triglyceride level at 369 umol/kg/day administered through diet for 4 days; type: functional; settings: 96 h
# How it was run: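 Young male Wistar rats, 170-190 g at start, six per group, given compound mixed into Purina Lab Chow, fed ad libitum for 4 or 10 days. Daily dose calculated from food consumption and body weight. Rats bled by cardiac puncture at end of treatment. Plasma triglycerides determined by automated procedure. Expressed as percent reduction versus a concurrent untreated control group, Student's t test.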
# Rattus norvegicus [15] = assay: Increase in liver weight in Wistar rat at 369 umol/kg/day administered through diet for 4 days; type: ADME, organism-based; settings: in vivo, po, 96 h
# Rattus norvegicus [16] = assay: Hypolipidemic activity in Wistar rat assessed as reduction in plasma cholesterol level at 332 umol/kg/day administered through diet for 4 days; type: functional; settings: 96 h; how it was run: as §2
# Rattus norvegicus [17] = assay: Hypolipidemic activity in Wistar rat assessed as reduction in plasma triglyceride level at 332 umol/kg/day administered through diet for 4 days; type: functional; settings: 96 h
# How it was run: (§3)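 Young male Wistar rats, 170-190 g initial weight, six per group, fed drug mixed thoroughly into Purina Lab Chow ad libitum for the stated days; daily dose calculated from food consumption and body weight. Bled by cardiac puncture at end; plasma cholesterol and triglycerides by automated procedures, expressed as percent reduction versus simultaneous untreated controls; Student's t test.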
# Rattus norvegicus [18] = assay: Increase in liver weight in Wistar rat at 332 umol/kg/day administered through diet for 4 days; type: ADME, organism-based; settings: in vivo, po, 96 h
# Rattus norvegicus [19] = assay: Hypolipidemic activity in Wistar rat assessed as reduction in plasma triglyceride level at 332 umol/kg/day administered through diet for 10 days; type: functional; settings: 240 h; how it was run: as §3
# Rattus norvegicus [20] = assay: Hypolipidemic activity in Wistar rat assessed as reduction in plasma triglyceride level at 169 umol/kg/day administered through diet for 10 days; type: functional; settings: 240 h; how it was run: as §3
# Rattus norvegicus [21] = assay: Hypolipidemic activity in Wistar rat assessed as reduction in plasma triglyceride level at 84 umol/kg/day administered through diet for 10 days; type: functional; settings: 240 h
# Rattus norvegicus [22] = assay: Hypolipidemic activity in Wistar rat assessed as reduction in plasma cholesterol level at 332 umol/kg/day administered through diet for 10 days; type: functional; settings: 240 h; how it was run: as §2
# Rattus norvegicus [23] = assay: Hypolipidemic activity in Wistar rat assessed as reduction in plasma cholesterol level at 169 umol/kg/day administered through diet for 10 days; type: functional; settings: 240 h; how it was run: as §2
# Rattus norvegicus [24] = assay: Hypolipidemic activity in Wistar rat assessed as reduction in plasma cholesterol level at 84 umol/kg/day administered through diet for 10 days; type: functional; settings: AT84, Plasma, 240 h; how it was run: as §1
# Rattus norvegicus [25] = assay: Increase in liver weight in Wistar rat at 332 umol/kg/day administered through diet for 10 days; type: ADME, organism-based; settings: in vivo, po, 240 h
# Rattus norvegicus [26] = assay: Increase in liver weight in Wistar rat at 169 umol/kg/day administered through diet for 10 days; type: ADME, organism-based; settings: in vivo, po, 240 h
# Rattus norvegicus [27] = assay: Increase in liver weight in Wistar rat at 84 umol/kg/day administered through diet for 10 days; type: ADME, organism-based; settings: in vivo, po, 240 h
# Rattus norvegicus [28] = assay: Increase in cholesterol level in Wistar rat liver at 332 umol/kg/day administered through diet for 10 days; type: ADME, organism-based; settings: in vivo, po, 240 h
# Rattus norvegicus [29] = assay: Increase in cholesterol level in Wistar rat liver at 169 umol/kg/day administered through diet for 10 days; type: ADME, organism-based; settings: in vivo, po, 240 h
# Rattus norvegicus [30] = assay: Increase in cholesterol level in Wistar rat liver at 84 umol/kg/day administered through diet for 10 days; type: ADME, organism-based; settings: in vivo, po, 240 h
# Rattus norvegicus [31] = assay: Hypolipidemic activity in Wistar rat assessed as reduction in plasma cholesterol level at 381 umol/kg/day administered through diet for 4 days; type: functional; settings: 96 h; how it was run: as §2
# Rattus norvegicus [32] = assay: Hypolipidemic activity in Wistar rat assessed as reduction in plasma triglyceride level at 381 umol/kg/day administered through diet for 4 days; type: functional; settings: 96 h
# How it was run: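 Young male Wistar rats (170-190 g initial weight), groups of six, fed test compound mixed into Purina Lab Chow ad libitum; daily dose calculated from food consumption and body weight. Bled by cardiac puncture at end of treatment; plasma triglycerides measured by automated procedure. Results given as percent reduction versus a simultaneous untreated control group, with significance by Student's t test.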
# Rattus norvegicus [33] = assay: Increase in liver weight in Wistar rat at 381 umol/kg/day administered through diet for 4 days; type: ADME, organism-based; settings: in vivo, po, 96 h
# Rattus norvegicus [34] = assay: Hypolipidemic activity in Wistar rat assessed as reduction in plasma cholesterol level at 524 umol/kg/day administered through diet for 4 days; type: functional; settings: 96 h
# How it was run: (§4)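 Young male Wistar rats, 170-190 g initial weight, groups of six, given compound mixed thoroughly into Purina Lab Chow ad libitum for 4 or 10 days as stated. Daily dose calculated from food consumption and body weight. Bled by cardiac puncture at end of treatment; plasma cholesterol measured by automated procedure. Expressed as percent reduction versus simultaneous untreated control group; Student's t test.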
# Rattus norvegicus [35] = assay: Hypolipidemic activity in Wistar rat assessed as reduction in plasma triglyceride level at 524 umol/kg/day administered through diet for 4 days; type: functional; settings: 96 h
# Rattus norvegicus [36] = assay: Increase in liver weight in Wistar rat at 524 umol/kg/day administered through diet for 4 days; type: ADME, organism-based; settings: in vivo, po, 96 h
# Rattus norvegicus [37] = assay: Hypolipidemic activity in Wistar rat assessed as reduction in plasma cholesterol level at 417 umol/kg/day administered through diet for 4 days; type: functional; settings: 96 h; how it was run: as §4
# Rattus norvegicus [38] = assay: Hypolipidemic activity in Wistar rat assessed as reduction in plasma triglyceride level at 417 umol/kg/day administered through diet for 4 days; type: functional; settings: 96 h
# Rattus norvegicus [39] = assay: Increase in liver weight in Wistar rat at 417 umol/kg/day administered through diet for 4 days; type: ADME, organism-based; settings: in vivo, po, 96 h
smiles,measurement,setting,value
CCCCCCCCCCCCCCOc1ccc(C(=O)CC(=O)OC)cc1,inhibition in vivo at 402 µmol/kg,Rattus norvegicus [1],75%
same,inhibition in vivo at 179 µmol/kg,Rattus norvegicus [2],54%
same,inhibition in vivo at 85 µmol/kg,Rattus norvegicus [3],44%
same,inhibition in vivo at 402 µmol/kg,Rattus norvegicus [4],40%
same,inhibition in vivo at 179 µmol/kg,Rattus norvegicus [5],27%
same,inhibition in vivo at 85 µmol/kg,Rattus norvegicus [6],9%
same,Activity,Rattus norvegicus [7],7%
same,Activity,Rattus norvegicus [8],3%
same,Activity,Rattus norvegicus [9],0%
same,Activity,Rattus norvegicus [10],9%
same,Activity,Rattus norvegicus [11],4%
same,Activity,Rattus norvegicus [12],0%
CCCCCCCCCCCCCCOc1ccc(C(=O)C(Cl)(Cl)Cl)o1,inhibition in vivo at 369 µmol/kg,Rattus norvegicus [13],9%
same,inhibition in vivo at 369 µmol/kg,Rattus norvegicus [14],33%
same,Activity,Rattus norvegicus [15],6%
CCCCCCCCCCCCCCOc1cc(C(=O)OC)cc(C(=O)OC)c1,inhibition in vivo at 332 µmol/kg,Rattus norvegicus [16],5%
same,inhibition in vivo at 332 µmol/kg,Rattus norvegicus [17],39%
same,Activity,Rattus norvegicus [18],0%
CCCCCCCCCCCCCCOc1ccc(C(=O)CC(=O)OCc2ccccc2)cc1,inhibition in vivo at 332 µmol/kg,Rattus norvegicus [19],43%
same,inhibition in vivo at 169 µmol/kg,Rattus norvegicus [20],70%
same,inhibition in vivo at 84 µmol/kg,Rattus norvegicus [21],8%
same,inhibition in vivo at 332 µmol/kg,Rattus norvegicus [22],24%
same,inhibition in vivo at 169 µmol/kg,Rattus norvegicus [23],15%
same,inhibition in vivo at 84 µmol/kg,Rattus norvegicus [24],16%
same,Activity,Rattus norvegicus [25],5%
same,Activity,Rattus norvegicus [26],1%
same,Activity,Rattus norvegicus [27],0%
same,Activity,Rattus norvegicus [28],10%
same,Activity,Rattus norvegicus [29],2%
same,Activity,Rattus norvegicus [30],0%
CCCCCCCCCCCCCCOc1c(Cl)cc(C(=O)OC)cc1Cl,inhibition in vivo at 381 µmol/kg,Rattus norvegicus [31],1%
same,inhibition in vivo at 381 µmol/kg,Rattus norvegicus [32],73%
same,Activity,Rattus norvegicus [33],0%
CCCCCCCCCCCCCCOc1ccco1,inhibition in vivo at 524 µmol/kg,Rattus norvegicus [34],0%
same,inhibition in vivo at 524 µmol/kg,Rattus norvegicus [35],0%
same,Activity,Rattus norvegicus [36],1%
CCCCCCCCCCCCCCOc1ccc(C(=O)OC)c(OC)c1,inhibition in vivo at 417 µmol/kg,Rattus norvegicus [37],7%
same,inhibition in vivo at 417 µmol/kg,Rattus norvegicus [38],0%
same,Activity,Rattus norvegicus [39],0%
